MEX-5 binding = MEX-5 zinc finger RNA-binding disruptors – biochemical, C. elegans, fluorescence polarization, MLPCN library, primary screen; Zinc finger protein mex-5 (Caenorhabditis elegans), Q9XUB2; MEX-5/FITC-TCR2 RNA binding; active compounds read low; activity score (negative = inhibition of binding), % at 10 µM; 300,000 compounds, 0.38% hits; AID 1832, 2009;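 active = inhibition past about -25% in most replicates, and total fluorescence under double the plate's negative control median, limit read from the data; inconclusive = replicates evenly split on the limit, or fluorescence at least double controls; inactive = too little inhibition in most replicates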
Target sequence (Q9XUB2 whole entry, looked up): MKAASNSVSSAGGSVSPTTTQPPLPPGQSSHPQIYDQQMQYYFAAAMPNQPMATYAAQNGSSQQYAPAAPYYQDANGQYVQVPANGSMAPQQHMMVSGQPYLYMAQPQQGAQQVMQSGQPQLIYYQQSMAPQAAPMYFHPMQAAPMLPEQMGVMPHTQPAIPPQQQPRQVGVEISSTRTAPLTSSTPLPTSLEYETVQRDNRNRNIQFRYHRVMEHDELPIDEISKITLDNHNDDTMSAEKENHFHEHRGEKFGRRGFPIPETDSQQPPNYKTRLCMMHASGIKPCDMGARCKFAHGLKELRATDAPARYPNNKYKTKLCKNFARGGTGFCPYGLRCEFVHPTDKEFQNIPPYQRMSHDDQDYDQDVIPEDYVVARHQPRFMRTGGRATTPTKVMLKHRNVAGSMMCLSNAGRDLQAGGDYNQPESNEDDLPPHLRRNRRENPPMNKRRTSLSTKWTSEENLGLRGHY
VIM-2 inh = VIM-2 metallo-beta-lactamase inhibitors, primary screen, biochemical, epi-absorbance readout, Pseudomonas aeruginosa enzyme; purified VIM-2, nitrocefin hydrolysis, epi-absorbance fluorescence; inhibition, % at 5.6 µM; 290,000 compounds, 0.89% hits;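 active = inhibition above the mean of all tested compounds plus 3 SD, cutoff set per screening run, cut at about 7.5% in these data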;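 note: red hydrolysis product quenches plate fluorescence so inhibitors raise well fluorescence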
BCLXL inh = inhibitors of human Bcl-xL, primary screen, biochemical, fluorescence polarization, HTS. GST-Bcl-xL / FITC-Bim BH3 peptide fluorescence polarization. inhibition, % at 10.9 µM. 320,000 compounds, 0.7% hits. AID 2129, 2009;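 active = inhibition above the mean of all tested compounds plus 3 SD, cutoff set per campaign, cut at about 30% in these data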;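 note: inhibitors lower millipolarization by displacing the labeled peptide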
Target sequence (Q07817 whole entry, looked up): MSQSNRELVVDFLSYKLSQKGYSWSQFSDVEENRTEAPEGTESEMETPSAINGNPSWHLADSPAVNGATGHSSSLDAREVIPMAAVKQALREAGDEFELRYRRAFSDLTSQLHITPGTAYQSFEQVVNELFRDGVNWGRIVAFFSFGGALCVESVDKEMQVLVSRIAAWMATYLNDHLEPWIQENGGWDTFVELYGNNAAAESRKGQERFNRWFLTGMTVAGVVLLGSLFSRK
GLD-1 RNA inh = GLD-1/TGE RNA complex disruptors, primary screen, biochemical, fluorescence polarization; AID 2280, 2010; purified GLD-1 + fluorescein TGE RNA; inhibition, % at 5.96 µM; 320,000 compounds, 0.44% hits;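 active = percent inhibition above a per-plate cutoff, the plate mean of test compounds plus 3 SD, cut at about 30% in these data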
IMP-1 inh = IMP-1 metallo-beta-lactamase inhibitors, primary screen, biochemical, epi-absorbance readout, Pseudomonas aeruginosa enzyme | metallo-beta-lactamase IMP-1 (Pseudomonas aeruginosa) | purified IMP-1, nitrocefin hydrolysis, epi-absorbance fluorescence | inhibition, % at 5.6 µM | 290,000 compounds, 0.45% hits;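 active = inhibition above the mean plus 3 SD of all compounds in the same screening run, cut at about 4.5% in these data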
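assay system = purified recombinant IMP-1 metallo-beta-lactamase enzyme | schedule = 15 min preincubation plus 25 min reaction at 25 °C | signal = Epi-absorbance fluorescence, 480 nm excitation, 530 nm emission | read-out basis = percent inhibition from optical density relative to buffer-blank wells | controls = IMP-1 with DMSO as 0%, enzyme-free DMSO as 100%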
EBV gp42 inh = Epstein-Barr virus gp42 inhibitors, primary screen, biochemical, uHTS, fluorescence polarization | Glycoprotein 42 (Epstein-Barr virus (strain AG876)), Q1HVG2 | Fluorescence polarization binding assay, mP read-out | inhibition, % (tested at 21.74 µM) | 220,000 compounds, 0.42% hits | AID 1085, 2008; in the data active = inhibition above about 50%
A number is an active result; i = inactive; ? = inconclusive; nt = no result given. The list is not random: actives were taken first. Their share in the collection is about 2.2%.

SMILES	MEX-5 binding	VIM-2 inh	BCLXL inh	GLD-1 RNA inh	IMP-1 inh	EBV gp42 inh
CC(=O)c1ccc(C(=O)Nc2ccc3c(c2)C(=O)NC3=O)cc1	i	i	i	i	6.1	nt
CC1CCCC(C)N1C(=O)COC(=O)c1c[nH]c2ccccc12 (stereo not drawn)	nt	nt	i	i	nt	nt
COc1ccc(N2CCN(C(CNC(=O)COc3ccccc3)c3ccco3)CC2)cc1 (stereo not drawn)	i	nt	i	i	nt	nt
O=C(Cc1ccccc1)NN1CCCCC1	i	i	i	i	i	nt
Nc1cn(C2OC(CO)C(O)C2O)c(=O)[nH]c1=O (stereo not drawn)	i	i	nt	nt	6.3	nt
CN1CC=C2C(C#N)=C(N)C(C#N)(C#N)[C@H](c3ccoc3)[C@H]2C1	-66	i	146	99	i	62
Cc1ccc2[nH]c(=O)c3cc(C(=O)NCCN4CCN(C)CC4)sc3c2c1	i	12	i	i	i	i
COc1ccc(Oc2nc(C(F)(F)F)nc3ccccc23)cc1	i	i	i	i	i	i
Cc1ccc(-n2c(C)cc(-c3csc(N)n3)c2C)cc1	i	i	i	i	i	i
COc1ccc(NC(=O)COc2ccc(N(C)S(=O)(=O)c3ccc(Cl)cc3)cc2)cc1OC	i	nt	i	i	nt	nt
CCN(CC)S(=O)(=O)c1ccc2[nH]c(=O)c3ccccc3c2c1	i	i	nt	nt	i	nt
COc1ccc(NC(=O)CSc2nc3ccccc3c(=O)n2CCCO)cn1	nt	nt	i	i	nt	nt
O=C(CN1CCN(CCN2C(=O)c3cccc4cccc(c34)C2=O)CC1)c1ccc(F)cc1	i	8.9	i	i	i	i
CCOc1ccccc1NC(=O)CCNS(=O)(=O)c1ccc(NC(C)=O)cc1	i	i	i	i	i	nt
CCn1c(SCC(=O)N2CCCC2)nc2c1c(=O)n(C)c(=O)n2C	i	i	51.8	i	i	i
C=CCn1ccc(=NC=C(C#N)C#N)c2ccccc21	-75	i	i	i	i	i
CN(C)S(=O)(=O)c1ccc(-c2csc(-c3cccnc3)n2)cc1	i	i	i	i	i	i
Cn1nc(-c2ccc(C(=O)NCCO)cc2)c2ccccc2c1=O	i	10	i	i	i	i
COc1ccc(S(=O)(=O)N2CCOC23CCN(S(=O)(=O)c2cc(F)ccc2F)CC3)cc1	i	nt	i	i	nt	nt
CCNc1cccc2c1C(=O)N(C)C2=O	i	i	177	180	i	160
Cn1c2ccc(Cl)cc2c2nc3ccccc3nc21	i	i	i	i	i	i
Cc1cccc(N2C(=O)c3cccc4c(N(C)CCO)ccc(c34)C2=O)c1	?	i	183	176	5.1	157
COc1ccc2nc3ccccc3nc2c1NC(=O)c1ccccc1Cl	-35	i	i	i	i	i
Nc1ccc(N)c(C(=O)O)c1	i	nt	57.8	i	nt	107.9
CCOC(=O)c1c(C)[nH]c(C(=O)N2CCc3cc(OC)c(OC)cc3C2)c1C	i	nt	i	i	nt	nt
SMILES	MEX-5 binding	VIM-2 inh	BCLXL inh	GLD-1 RNA inh	IMP-1 inh	EBV gp42 inh
Cc1csc(NC(=O)CSc2nc(=O)n(CCN(C)C)c3c2CCCC3)n1	i	nt	i	i	nt	nt
CC(C)OCCCNC(=O)CCCC(=O)Nc1ccc(OCCc2ccccc2)cc1	i	i	i	i	i	nt
Cc1cccc(C)c1NC(=O)c1ccccc1C(=O)O	i	i	i	i	i	nt
CCOC(=O)N1CCN(C(=O)c2ccccc2Oc2ccccc2)CC1	i	i	i	i	i	130
CCNC(=O)N1CCCC(C(=O)c2ccc(C(F)(F)F)cc2)C1 (stereo not drawn)	i	i	i	i	i	nt
COC(=O)C1=C(C)N(c2cc(C)cc(C)c2)/C(=C/c2ccco2)C1=O	i	i	i	i	i	i
CCC1CCCCN1S(=O)(=O)c1ccc(C(=O)N(CCCN(C)C)c2nc3cc4c(cc3s2)OCO4)cc1 (stereo not drawn)	i	i	i	i	i	nt
S=c1[nH]nc(CCc2nc3ccccc3[nH]2)n1-c1ccccc1	i	7.8	i	i	i	i
O=C(OCC(=O)N1CCCc2ccccc21)c1cccc(S(=O)(=O)N2CCOCC2)c1	i	nt	i	i	nt	nt
O=C(Nc1ccccc1C(=O)O)C1=NN=CC1	i	i	i	i	i	nt
CCCCC1(C)OC(=O)C(=Cc2ccc(-c3ccc(Cl)c(C(=O)O)c3)o2)C(=O)O1 (stereo not drawn)	i	i	i	i	29	i
Cc1sc2ncnc(NCC(c3ccccc3)N(C)C)c2c1C (stereo not drawn)	i	8.7	i	i	i	nt
N#CC1=C2SCC(O)(c3ccccc3)N2C(=O)CC1c1ccccc1F (stereo not drawn)	i	i	i	i	i	i
Cn1ncc(Cl)c1C(=O)Nc1cccc(Cl)c1	i	i	i	i	i	i
CCOc1ccc(N2C(=O)CC(SCCN)C2=O)cc1 (stereo not drawn)	i	i	i	i	i	i
Cc1nc(C)n(C(C)CNS(=O)(=O)c2ccc(C)c(C)c2)n1 (stereo not drawn)	i	i	i	i	i	nt
O=C(NCCCn1ccnc1)c1ccc2c(c1)OCCO2	i	i	i	i	i	90
COc1ccc(OC)c(/C=C/c2nc3ccccc3[nH]c2=O)c1	i	i	77.8	74.9	i	nt
Cc1ccc(-c2ccccc2NC(=O)CS(=O)CC(=O)Nc2ccc(C)c(Cl)c2)o1 (stereo not drawn)	i	i	119.1	140.1	i	nt
O=C(N/C(=C\c1ccccc1)C(=O)N1CCCCC1)c1ccc(Br)o1	i	i	i	i	i	nt
CC(C)Nc1nc(Cl)nc(N(C#N)CN2C(=O)c3ccccc3S2(=O)=O)n1	i	i	i	i	6.9	52
CC1=CC(=Nc2c(C)n(C)n(-c3ccccc3)c2=O)C=CC1=O	i	i	125	76	i	i
O=C(CNC(=O)c1ccc(Cl)cc1Cl)OC1CCCCC1=O (stereo not drawn)	nt	nt	nt	i	nt	nt
CN(C)N1C(N)=C(C#N)C(c2ccc3c(c2)OCO3)C2=C1CCCC2=O (stereo not drawn)	i	i	i	i	i	nt
O=C(NCC1CCCO1)C1CCCN(S(=O)(=O)c2cccc(C(F)(F)F)c2)C1 (stereo not drawn)	i	i	i	i	4.6	nt
CCCn1c(SCC(=O)N2CCCCC2)nc2c1c(=O)n(C)c(=O)n2C	i	i	i	i	i	nt
CC1(NC(=O)Cc2c(Cl)cccc2Cl)CCS(=O)(=O)C1 (stereo not drawn)	nt	nt	i	i	nt	nt
